Reference: ChEMBL document CHEMBL1155459, “On-bead screening of a combinatorial fumaric acid derived peptide library yields antiplasmodial cysteine protease inhibitors with unusual peptide sequences” (J Med Chem, 2009)
Active and inactive are the calls of the source. The calls are words filed in the database; no cut-off is given here. Peptide text beside a SMILES is read from it.

How the values were obtained:
[1] = biological target: Procathepsin L (Bos taurus, UniProt P25975); experiment: Inhibition of bovine spleen cathepsin L
How it was run: (§1)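 Cathepsin L (bovine spleen) or B (human liver) hydrolysis of Cbz-Phe-Arg-AMC (40 μM) followed by fluorescence for 5-10 min without preincubation at 0.1-80 μM inhibitor, 10% DMSO final.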

[2] = biological target: Rhodesain (Trypanosoma brucei rhodesiense) (UniProt Q95PM0); experiment: Inhibition of Trypanosoma brucei rhodesiense recombinant rhodesain at 100 uM
How it was run: (§2)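 Single-point screen at 100 μM inhibitor (final). Recombinant enzyme in 50 mM acetate pH 5.5, 5 mM EDTA, 200 mM NaCl, 5 mM DTT, 10% DMSO final; Cbz-Phe-Arg-AMC 40 μM (or Cbz-Leu-Arg-AMC 25 μM) hydrolysis followed by fluorescence (ex 380/em 460 nm). % inhibition = 100(1 − vi/vc) from progress-curve slopes vs DMSO control; at least two independent assays.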

[3] = Inhibition of Plasmodium falciparum falcipain-2 after 12 hrs by fluorescence spectroscopy-based on-bead assay; design: concentration or dose not given beside the values; settings: concentration not given here
How it was run: (§3)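 Library members on resin (PEGA, theoretical loading 0.40 mmol/g; added as DMSO suspension, 0.64 mM final inhibitor) preincubated with enzyme 12 h, then Cbz-Phe-Arg-AMC 40 μM added; AMC release followed by fluorescence (ex 380/em 460 nm). Kinetics compared with inhibitor-free amino-PEGA resin.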

[4] = Inhibition of Plasmodium falciparum recombinant falcipain-2 expressed in Escherichia coli […] using Cbz-Leu-Arg-AMC as substrate by spectrofluorometry
[5] = biological target: T1, Cathepsin B (Homo sapiens, UniProt P07858); experiment: Inhibition of human liver cathepsin B at 100 uM
[6] = biological target: Rhodesain (Trypanosoma brucei rhodesiense) (UniProt Q95PM0); experiment: Inhibition of Trypanosoma brucei rhodesiense rhodesain after 12 hrs by fluorescence spectroscopy-based on-bead assay; design: concentration or dose not given beside the values; settings: concentration not given here; how it was run: as §3
[7] = system: Plasmodium falciparum; experiment: Inhibition of Plasmodium falciparum recombinant falcipain-2 expressed in Escherichia coli at 100 uM after 20 min by spectrofluorometry; how it was run: as §2
[8] = biological target: Rhodesain (Trypanosoma brucei rhodesiense, UniProt Q95PM0); experiment: Inhibition of Trypanosoma brucei rhodesiense recombinant rhodesain
[9] = Inhibition of Plasmodium falciparum recombinant falcipain-2 expressed in Escherichia coli after 20 min using Cbz-Phe-Arg-AMC as substrate by spectrofluorometry; settings: in the assay text read “over 5-10 min” for “after 20 min”
How it was run: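 Continuous assay without preincubation. Recombinant falcipain-2 in 50 mM acetate pH 5.5, 5 mM EDTA, 200 mM NaCl, 5 mM DTT, 10% DMSO final; Cbz-Phe-Arg-AMC (40 μM, Km 21.5 μM) or Cbz-Leu-Arg-AMC (25 μM, Km 8.4 μM). Fluorescence monitored 5-10 min at 0.1-80 μM inhibitor. Ki from Dixon plot, corrected to zero substrate; at least two independent assays.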

[10] = biological target: T1, Cathepsin B; experiment: Inhibition of human liver cathepsin B at 200 uM measured before dialysis
How it was run: (§4)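 Human liver cathepsin B activity measured with 200 μM inhibitor before and after 3 h of continuous dialysis against assay buffer, to test reversibility.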

[11] = system: Plasmodium falciparum; experiment: Antiplasmodial activity against Plasmodium falciparum FCBR by fluorometric method; assay type: functional, organism-based, FCBR/Columbia; settings: Plasmodium falciparum, FCBR/Columbia; read-out: IC50
[12] = biological target: T1, Cathepsin B; experiment: Inhibition of human liver cathepsin B; how it was run: as §1
[13] = system: Trypanosoma brucei brucei; experiment: Antitrypanosomal activity against Trypanosoma brucei brucei; assay type: functional, organism-based
[14] = biological target: T1, Cathepsin B; experiment: Inhibition of human liver cathepsin B at 200 uM measured after dialysis; how it was run: as §4
[15] = Inhibition of Plasmodium falciparum falcipain-2 by fluorescence enzyme assay
[16] = biological target: Rhodesain (Trypanosoma brucei rhodesiense) (UniProt Q95PM0); experiment: Inhibition of Trypanosoma brucei rhodesiense recombinant rhodesain at 200 uM

Rhodesain (Trypanosoma brucei rhodesiense), sequence (Q95PM0 1-450): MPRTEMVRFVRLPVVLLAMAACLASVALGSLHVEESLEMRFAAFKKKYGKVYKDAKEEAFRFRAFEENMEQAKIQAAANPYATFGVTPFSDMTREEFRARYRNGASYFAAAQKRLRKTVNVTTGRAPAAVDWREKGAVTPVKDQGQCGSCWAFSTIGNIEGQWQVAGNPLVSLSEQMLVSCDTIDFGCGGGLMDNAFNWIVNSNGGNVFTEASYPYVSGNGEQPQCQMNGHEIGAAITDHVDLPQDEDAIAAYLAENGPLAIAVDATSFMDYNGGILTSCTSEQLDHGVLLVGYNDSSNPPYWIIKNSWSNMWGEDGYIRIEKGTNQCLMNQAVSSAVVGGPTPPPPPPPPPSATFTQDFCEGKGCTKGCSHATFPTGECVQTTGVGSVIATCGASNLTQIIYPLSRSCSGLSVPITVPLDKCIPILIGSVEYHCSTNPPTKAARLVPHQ
Rhodesain, sequence (Q95PM0 whole entry): as the sequence (Q95PM0 1-450) above
Procathepsin L, sequence (P25975 whole entry): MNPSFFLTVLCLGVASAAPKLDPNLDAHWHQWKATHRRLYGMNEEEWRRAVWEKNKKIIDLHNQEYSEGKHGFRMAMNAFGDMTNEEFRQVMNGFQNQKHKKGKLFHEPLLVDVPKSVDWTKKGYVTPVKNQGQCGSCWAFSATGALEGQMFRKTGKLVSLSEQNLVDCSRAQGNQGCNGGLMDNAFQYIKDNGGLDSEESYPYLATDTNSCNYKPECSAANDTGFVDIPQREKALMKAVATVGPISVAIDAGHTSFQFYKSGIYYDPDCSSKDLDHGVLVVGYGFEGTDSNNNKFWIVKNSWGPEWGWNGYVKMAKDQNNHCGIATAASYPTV

inhibition [16] [%]	SMILES	Ki [1] [µM]	inhibition [2] [%]	inhibition [3] [%]	Ki [4] [µM]	inhibition [5]	inhibition [6] [%]	inhibition [7] [%]	Ki [8] [nM]	Ki [9] [µM]	inhibition [10] [%]	IC50 [11] [µM]	Ki [12] [nM]	IC50 [13]	inhibition [14] [%]	Ki [15] [nM]
	CC(=O)NC[C@H](NC(=O)/C=C/C(=O)NCC(=O)NCC(=O)N[C@@H](Cc1ccccc1)C(=O)O)C(=O)N[C@@H](CC(C)C)C(=O)N[C@@H](CC(C)C)C(=O)N[C@H](C(N)=O)C(C)C (HELM PEPTIDE1{[O=C(/C=C/C(=O)[*:2])NCC(=O)NCC(=O)N[C@@H](Cc1ccccc1)C(=O)O].[O=C([C@H](CN[*:3])N[*:1])[*:2]].L.L.V.[am]}|PEPTIDE2{[ac]}$PEPTIDE1,PEPTIDE2,2:R3-1:R2$$$V2.0)	40	87	54	11.8	inactive	60	79	1800							
	CC(C)[C@H](NC(=O)[C@@H](NC(=O)[C@@H](NC(=O)[C@H](CC(N)=O)NC(=O)/C=C/C(=O)NCC(=O)NCC(=O)N[C@@H](Cc1ccccc1)C(=O)O)C1CCCCC1)C(C)C)C(N)=O (HELM PEPTIDE1{[O=C(/C=C/C(=O)[*:2])NCC(=O)NCC(=O)N[C@@H](Cc1ccccc1)C(=O)O].N.[O=C([C@@H](N[*:1])C1CCCCC1)[*:2]].V.V.[am]}$$$$V2.0)	37.5	96	61		100%	46	90	80	5.2	74	32	1400	Not Active	73	
	CC(C)C[C@H](NC(=O)[C@H](C)NC(=O)/C=C/C(=O)N[C@@H](C)C(=O)NCC(=O)N[C@@H](Cc1ccccc1)C(=O)O)C(=O)N[C@@H](CC(C)C)C(=O)N[C@H](C(N)=O)C(C)C (HELM PEPTIDE1{[C[C@H](NC(=O)/C=C/C(=O)[*:2])C(=O)NCC(=O)N[C@@H](Cc1ccccc1)C(=O)O].A.L.L.V.[am]}$$$$V2.0)	33.6	96	58	9.5	45%	67	86	1300							
	CC(C)C[C@H](NC(=O)[C@H]1O[C@@H]1C(=O)O)C(=O)NCCCCN=C(N)N [E-64]															290
28	N=C(N)c1ccc(OCCCCCOc2ccc(C(=N)N)cc2)cc1															
